High-throughput results as filed in PubChem.
In the library only some 11% were active in any assay of this set; here they are far more common.
Diaph act CS = counter-screen for diaphorase-based assays: diaphorase activators and chemical reducers. Diaphorase/resazurin coupled assay, resorufin fluorescence, 16 min; hits give high values; 1 = vehicle wells, 0 = NADH-free wells. activation factor at 20 µM. 190,000 tested, 0.005% active. AID 1229;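 active = diaphorase activity raised at least twofold by the compound at 20 µM; inactive = activation factor below 2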
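Assay system: Purified diaphorase enzyme from Clostridium kluyveri | Amount: Enzyme 0.07 U/mL final | Dosing: Compound 20 µM once, DMSO 1% | Timing: 16 min reaction at room temperature | Detection: Fluorescence, excitation 544 nm and emission 590 nm | Evaluation: Higher resorufin formation from activation or reduction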
Diaph inh CS = diaphorase inhibition or chemical oxidation counter-screen; diaphorase resazurin-to-resorufin fluorescence, NADH, 16 min; bacterial (C. kluyveri) enzyme, not human; inhibition, % at 20 µM; 190,000 tested, 0.69% active;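 active = primary screen inhibition at 20 µM above a set limit, cut at about 50% in these data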;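 also: plate controls were DMSO with full reaction for no effect and wells lacking NADH for full effect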
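controls = No-NADH positive control and DMSO neutral control | system = Clostridium kluyveri diaphorase enzyme | timing = reaction incubation of 16 min at room temperature | signal = resorufin fluorescence 544/590 nm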
G6PDH CS = L. mesenteroides G6PDH inhibition counter-screen. Purified L. mesenteroides G6PDH, diaphorase/resazurin coupled fluorescence, 45 min. inhibition, % at 5 µM. 200,000 tested, 0.12% active. AID 1020
WT yeast gro inh = growth inhibition of WT yeast, mitochondrial fusion screen | mitochondrial fusion phenotypic screen, WT strain | inhibition, % at 10 µM | 190,000 tested, 2.1% active; in the data active = inhibition above about 58%; tested in S. cerevisiae
Lmaj promast = Leishmania major promastigote growth inhibition. Leishmania major promastigotes, resazurin fluorescence viability. AID 1063. inhibition, % at 10 µM. 200,000 tested, 9% active;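 also: promastigotes grown with compound for 44 hours at 28 °C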
Numbers without * were called inactive. Rule as the data show it, unless noted: active = inhibition above about 50%; inactive = the rest.

Screening Cc1ccc(NC(=S)NC(NC(=O)c2ccccc2)C(Cl)(Cl)Cl)c(C)c1 (centres undefined) returned Diaph act CS 1, Diaph inh CS 0.0, G6PDH CS -8.4, WT yeast gro inh 30.5 and Lmaj promast 96.2*.
For CCCCOc1ccccc1NC(=O)CSc1nnnn1C(C)(C)C the results were Diaph act CS 0.9, Diaph inh CS 9.1, G6PDH CS 2.8, WT yeast gro inh -7.3 and Lmaj promast 6.6.
For COc1cc(O)c2c(c1)OC(c1ccc(O)cc1)CC2=O (centres undefined) the results were Diaph act CS 0.4, Diaph inh CS 56.6*, G6PDH CS 4.9, WT yeast gro inh 1.7 and Lmaj promast -11.1.
`CC(NC(=S)Nc1cccc(C(F)(F)F)c1)C(C)(C)C` (centres undefined) gave Diaph act CS 0.8, Diaph inh CS 18.3, G6PDH CS -2.4, WT yeast gro inh 70.2* and Lmaj promast 25.6.
Screening O=C(Cn1nc(CNc2ccc(Cl)cc2)[n+]2c1CCCCC2)c1ccc(Br)cc1 returned Diaph act CS 1, Diaph inh CS 2.6, G6PDH CS -12.5, WT yeast gro inh 7.6 and Lmaj promast 59.1*.
`C=CCNCCCCOc1ccc(C)cc1[N+](=O)[O-]` gave Diaph act CS 0.8, Diaph inh CS 18.0, G6PDH CS 8.3, WT yeast gro inh -13.7 and Lmaj promast 61.4*.
O=S(=O)(NCC(c1cccnc1)N1CCN(c2ccc(F)cc2)CC1)c1cccs1 (centres undefined) was read as Diaph act CS 1, Diaph inh CS 1.3, G6PDH CS -17.0, WT yeast gro inh 11.7 and Lmaj promast 87.4*.
For CN1CCN(Cc2nc3ccccc3c(=O)n2Cc2nc(-c3cccc([N+](=O)[O-])c3)cs2)CC1 the results were Diaph act CS 0.9, Diaph inh CS 5.0, G6PDH CS 3.5, WT yeast gro inh 34.2 and Lmaj promast 36.9.
Screening Cc1ccccc1Oc1nc2c(C)cccn2c(=O)c1/C=C(\C#N)C(=O)Nc1c(C)n(C)n(-c2ccccc2)c1=O returned Diaph act CS 1, Diaph inh CS 4.2, G6PDH CS -10.4, WT yeast gro inh -1.1 and Lmaj promast 9.5.
Screening CC(C)(C)c1ccc(OCCN2CCCC2)cc1 returned Diaph act CS 1, Diaph inh CS 2.2, G6PDH CS 6.8, WT yeast gro inh 2.1 and Lmaj promast 97.5*.
Screening c1ccc(COc2ccc(OCCCNC3CCCC3)cc2)cc1 returned Diaph act CS 0.9, Diaph inh CS 6.3, G6PDH CS -1.0 and Lmaj promast 100.2*.
CN1CCN(S(=O)(=O)c2cccc(S(=O)(=O)c3ccc(Cl)cc3)c2)CC1 was read as Diaph act CS 0.9, Diaph inh CS 6.6, G6PDH CS 0.9, WT yeast gro inh 4.4 and Lmaj promast -2.5.
`CC1CCCN(c2nc(-c3cccnc3)nc3scc(-c4ccccc4)c23)C1` (centres undefined) gave Diaph act CS 0.9, Diaph inh CS 14.2, G6PDH CS -6.6, WT yeast gro inh 60.8* and Lmaj promast 37.6.
Screening CCCn1c(CNc2ccccc2O)nc2ccccc21 returned Diaph act CS 0.7, Diaph inh CS 32.5, G6PDH CS 62.4*, WT yeast gro inh 55.1 and Lmaj promast 81.6*.
`COCCn1c(=NC(=O)CSCC(=O)Nc2cc(C)on2)sc2cc(C(=O)OC)ccc21` gave Diaph act CS 0.9, Diaph inh CS 12.9, G6PDH CS 4.2, WT yeast gro inh -2.3 and Lmaj promast 4.2.
For CC1(C)CC(N2CCCC2)=CC(=[N+]2CCCCC2)C1 the results were Diaph act CS 1.1, Diaph inh CS -8.7, G6PDH CS 3.6, WT yeast gro inh -17.9 and Lmaj promast 99.8*.
O=C(OCCN1C(=O)c2cccc3c(N4CCOCC4)ccc(c23)C1=O)c1ccc(Cl)cc1Cl was read as Diaph act CS 0.8, Diaph inh CS 19.7, G6PDH CS -22.7, WT yeast gro inh 2.1 and Lmaj promast 4.9.
Screening Cc1cc(C(=O)Cn2ncc(Cl)c(Cl)c2=O)c(C)n1CC(F)(F)F returned Diaph act CS 0.9, Diaph inh CS 8.6, G6PDH CS -9.6, WT yeast gro inh -11.4 and Lmaj promast 63.0*.
Cc1cc(C)c(C)c(N=Nc2nc3ccccc3n2C)c1C was read as Diaph act CS 0.9, Diaph inh CS 14.3, G6PDH CS -21.8, WT yeast gro inh 84.0* and Lmaj promast 36.8.
Screening O=S(=O)(c1cccc(Cl)c1Cl)N1CCCCC1 returned Diaph act CS 0.9, Diaph inh CS 8.3, G6PDH CS -13.7, WT yeast gro inh -7.6 and Lmaj promast 1.2.
Nc1nonc1-c1nc2ccccc2n1CC(=O)O was read as Diaph act CS 0.9, Diaph inh CS 8.1, G6PDH CS 0.4, WT yeast gro inh 9.7 and Lmaj promast 1.4.
Screening O=S(=O)(Nc1nc(CN2CCOCC2)nc2sc3c(c12)CCCC3)c1cc(F)ccc1F returned Diaph act CS 0.8, Diaph inh CS 23.8, G6PDH CS -4.1, WT yeast gro inh 24.6 and Lmaj promast -4.7.
For CCc1cccc(OCCCN2C(=O)NC(C)(C)C2=O)c1 the results were Diaph act CS 0.9, Diaph inh CS 6.8, G6PDH CS 1.2, WT yeast gro inh -11.6 and Lmaj promast -6.5.
`CS(=O)(=O)N1CCN(c2c(Cl)cccc2[N+](=O)[O-])CC1` gave Diaph act CS 0.9, Diaph inh CS 5.6, G6PDH CS 3.7, WT yeast gro inh -5.7 and Lmaj promast -0.7.
For Cc1ccc(S(=O)(=O)NCc2ccc(C(=O)N3CCN(Cc4ccccc4)CC3)cc2)cc1 the results were Diaph act CS 0.8, Diaph inh CS 17.9, G6PDH CS -2.1, WT yeast gro inh 11.5 and Lmaj promast 76.8*.
Screening O=C(CSc1nc2ccccc2[nH]1)Nc1ccc2c(c1)OCCO2 returned Diaph act CS 0.8, Diaph inh CS 15.8, G6PDH CS 15.4, WT yeast gro inh -2.7 and Lmaj promast 11.3.
CC(C)C1C(c2ccccc2)N(C)C(c2ccccc2)CC1(O)c1ccccc1 (centres undefined) was read as Diaph act CS 0.8, Diaph inh CS 23.2, G6PDH CS -4.2, WT yeast gro inh 62.9 and Lmaj promast 39.6.
Screening Cn1c(=O)c(C(=O)COC(=O)c2cc(-c3ccco3)nc3ccccc23)c(N)n(CC2CC2)c1=O returned Diaph act CS 0.6, Diaph inh CS 43.8, G6PDH CS 3.9, WT yeast gro inh 6.2 and Lmaj promast 62.1*.
CCOc1ccc(N2C(=O)/C(=C\c3ccc(O)c(OC)c3)S(=O)(=O)C2c2cccc([N+](=O)[O-])c2)cc1 (centres undefined) was read as Diaph act CS 0.9, Diaph inh CS 13.9, G6PDH CS -3.2, WT yeast gro inh 14.1 and Lmaj promast 21.6.
Screening NS(=O)(=O)c1ccc(NC(=S)NCC2CCCO2)cc1 (centres undefined) returned Diaph act CS 0.9, Diaph inh CS 12.1, G6PDH CS 0.5, WT yeast gro inh 3.7 and Lmaj promast 55.0*.
For CCCC(NC(=O)c1c(C)noc1C)C12CC3CC(CC(C3)C1)C2 (centres undefined) the results were Diaph act CS 1.1, Diaph inh CS -11.6, G6PDH CS 0.8, WT yeast gro inh 14.9 and Lmaj promast 21.4.
